Assay results from different studies.
Target: Ephrin type-A receptor 3 (EPHA3, Homo sapiens, UniProt P29320)
Sequence (P29320 21-983, as in one of the studies): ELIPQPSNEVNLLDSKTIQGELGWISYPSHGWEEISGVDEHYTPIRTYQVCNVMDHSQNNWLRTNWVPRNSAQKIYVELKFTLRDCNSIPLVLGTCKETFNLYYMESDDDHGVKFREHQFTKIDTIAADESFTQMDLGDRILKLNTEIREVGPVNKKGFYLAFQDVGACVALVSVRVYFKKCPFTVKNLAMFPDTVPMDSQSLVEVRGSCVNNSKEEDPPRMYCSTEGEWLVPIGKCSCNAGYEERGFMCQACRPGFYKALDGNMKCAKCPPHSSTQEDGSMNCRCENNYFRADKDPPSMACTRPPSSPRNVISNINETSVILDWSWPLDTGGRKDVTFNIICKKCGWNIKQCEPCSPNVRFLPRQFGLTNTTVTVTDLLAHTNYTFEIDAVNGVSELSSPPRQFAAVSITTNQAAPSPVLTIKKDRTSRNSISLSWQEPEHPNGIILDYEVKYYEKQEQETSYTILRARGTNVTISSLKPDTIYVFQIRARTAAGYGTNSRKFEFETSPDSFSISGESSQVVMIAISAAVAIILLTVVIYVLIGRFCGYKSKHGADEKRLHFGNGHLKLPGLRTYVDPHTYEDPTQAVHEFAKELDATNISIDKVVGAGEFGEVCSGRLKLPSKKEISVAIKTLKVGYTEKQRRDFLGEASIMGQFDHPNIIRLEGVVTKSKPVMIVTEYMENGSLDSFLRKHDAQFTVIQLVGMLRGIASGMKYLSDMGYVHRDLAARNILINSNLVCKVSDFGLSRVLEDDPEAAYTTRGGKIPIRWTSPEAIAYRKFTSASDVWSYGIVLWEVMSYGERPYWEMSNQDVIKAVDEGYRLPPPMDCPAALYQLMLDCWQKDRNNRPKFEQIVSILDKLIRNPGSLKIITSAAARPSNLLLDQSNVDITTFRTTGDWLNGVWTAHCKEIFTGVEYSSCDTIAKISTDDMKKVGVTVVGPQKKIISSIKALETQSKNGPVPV

| SMILES | test | conditions | endpoint | value |
| --- | --- | --- | --- | --- |
| Cc1nn(C)cc1-c1nc2c(N3CCN(Cc4ccc(Cl)cc4)CC3)c(Cl)cnc2[nH]1 | binding, competition with immobilised ligand | 1 µM | remaining binding | 100% |
| CC(C)(C)c1cc(C=C(C#N)C#N)cc(Br)c1O | enzyme activity, inhibitor | 0.5 µM | remaining activity | 102% |
| N#CC1(c2ccccn2)CCN(Cc2cc(C(=O)O)c(=O)n3ccccc23)CC1 | cell-free assay, competition with immobilised ligand | 1 µM | remaining binding | 75% |
| Cn1cc(-c2cccc(N3CCc4c(sc5c4CC(C)(C)C5)C3=O)c2CO)cc(Nc2ccncn2)c1=O | enzyme activity, inhibitor | 1 µM | inhibition | -7% |
| Cn1cncc1[C@](O)(COc1ccc(C#N)cc1-c1ccc(OC(F)(F)F)cc1)c1ccc(C#N)cc1 | cell-free assay, competition with immobilised ligand | 1 µM | remaining binding | 90% |
| Nc1ncc(-c2nc(N3CCOCC3)nc(N3CCOCC3)n2)c(C(F)F)n1 | cell-free assay, competition with immobilised ligand | 10 µM | remaining binding | 69% |
| O=c1[nH]c2ccccc2n1C1CCN(Cc2ccc(-c3[nH]c4cc5ncnc5cc4nc3-c3ccccc3)cc2)CC1 | cell-free assay | 0.5 µM | remaining signal | 71.9% |
| COc1cc(Nc2ncc(F)c(Nc3ccc4c(n3)NC(=O)C(C)(C)O4)n2)cc(OC)c1OC | binding, competition with immobilised ligand | 10 µM | inhibition | 90% |
| Cn1cc(-c2cc(F)cc(N3CCn4c(cc5c4CCCC5)C3=O)c2CO)cc(Nc2ccc(N3CCN(C4COC4)CC3)cn2)c1=O | enzyme activity, inhibitor | 0.1 µM | inhibition | 10% |
| COc1ncccc1-c1cnn2ccc(N3CCN(C(=O)OC(C)C)CC3)nc12 | binding, competition with immobilised ligand | 1 µM | remaining binding | 83% |
